Measured values from different studies.
Compare with care: the assays were run in different laboratories.
Target: MAP kinase-activated protein kinase 2 (MAPKAPK2, Homo sapiens, UniProt P49137)

Structure (SMILES) | read-out | action | technique | tested at | measurement | result
COc1ccc2oc(-c3ccc4nc(N)oc4c3)c/c(=N\c3ccccc3NC(=O)CCN)c2c1 | binding |  |  | 1 µM | remaining binding | 103%
N#Cc1ccc(NC(=O)Nc2ccccc2)cc1 | cell-free assay |  | competition with immobilised ligand | 25 µM | remaining binding | 65%
CCCCC(=O)Nc1ccc(-c2ccc3ncn(CCC)c(=O)c3c2)cn1 | binding |  | competition with immobilised ligand | 0.5 µM | remaining binding | 100%
C=CC(=O)N1CCC([C@@H]2CCNc3c(C(N)=O)c(-c4ccc(Oc5ccccc5)cc4)nn32)CC1 | enzyme activity | inhibitor |  | 1 µM | inhibition | 29%
CN1CCN(C(=O)c2ccc(NC(=O)Nc3ccc(N(C)c4ccnc(Nc5ccc(CS(C)(=O)=O)cc5)n4)cc3)cc2)CC1 | binding |  |  | 1 µM | remaining binding | 100%
C=CC(=O)N1CCC[C@@H](n2nc(-c3ccc(Oc4ccccc4)cc3)c3c(N)ncnc32)C1 | enzyme activity | inhibitor |  | 1 µM | inhibition | 0%
C1=C/COCc2cc(ccc2OCCN2CCCC2)Nc2nccc(n2)-c2cccc(c2)COC/1 | binding |  |  | 0.1 µM | remaining binding | 100%
COc1ccc2[nH]c3c4[nH]c5ccc(OC)cc5c4c4c(c3c2c1)C(=O)NC4=O | binding |  |  | 1 µM | remaining binding | 100%
C#Cc1cnc(Nc2ccnc(CO)c2)nc1Nc1ccccc1S(C)(=O)=NC#N (stereo not drawn) | cell-free assay |  |  | 1 µM | remaining signal | 100%
